# Screens: PubChem, Johns Hopkins Ion Channel Center
# Kir21 block: inhibitors of mouse Kir2.1 inward-rectifier potassium channel; Inward rectifier potassium channel 2 (Mus musculus), P35561; HEK293-Kir2.1, FluxOR thallium flux fluorescence; active compounds read low; B-score at 10 µM; actives 0.85% (n = 310,000); AID 1672, 2009;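 active means fluorescence ratio B-score at or below minus 3 SD of library scores, with starting-brightness B-score within 2 SD, cut at about -4.2 in these data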;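 further: channel flux triggered by added potassium and thallium sulfate stimulus; B-score of peak minus minimum fluorescence over baseline after thallium stimulus; more negative B-score means stronger Kir2.1 block with less thallium influx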
# KCNK3 block: human KCNK3 channel inhibitors, primary screen, CHO cells, FluxOR thallium flux, B-score | Potassium channel subfamily K member 3 (Homo sapiens), O14649 | FluxOR fluorescence; active compounds read low | B-score at 10 µM | actives 0.84% (n = 340,000) | AID 602410, 2012;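 active means B-score under library mean minus 4 SD, starting fluorescence ratio at most library mean plus 5 SD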;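 further: more negative B-score means stronger inhibition of thallium flux through KCNK3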
# KCNQ1 block: inhibitors of human KCNQ1 channel, primary screen, cell-based, thallium flux, high-throughput; Potassium voltage-gated channel subfamily KQT member 1 (Homo sapiens), P51787; AID 2642, 2010; CHO-K1 KCNQ1, FluxOR thallium flux fluorescence; active compounds read high; B-score at 10 µM; actives 1.3% (n = 310,000);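 active means compounds whose thallium flux B-score, printed positive for inhibition, exceeds three library SD while starting fluorescence stays within three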;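 further: channel opened by potassium depolarization with thallium stimulus after 20 min compound exposure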
# Target sequence (P51787 whole entry, looked up): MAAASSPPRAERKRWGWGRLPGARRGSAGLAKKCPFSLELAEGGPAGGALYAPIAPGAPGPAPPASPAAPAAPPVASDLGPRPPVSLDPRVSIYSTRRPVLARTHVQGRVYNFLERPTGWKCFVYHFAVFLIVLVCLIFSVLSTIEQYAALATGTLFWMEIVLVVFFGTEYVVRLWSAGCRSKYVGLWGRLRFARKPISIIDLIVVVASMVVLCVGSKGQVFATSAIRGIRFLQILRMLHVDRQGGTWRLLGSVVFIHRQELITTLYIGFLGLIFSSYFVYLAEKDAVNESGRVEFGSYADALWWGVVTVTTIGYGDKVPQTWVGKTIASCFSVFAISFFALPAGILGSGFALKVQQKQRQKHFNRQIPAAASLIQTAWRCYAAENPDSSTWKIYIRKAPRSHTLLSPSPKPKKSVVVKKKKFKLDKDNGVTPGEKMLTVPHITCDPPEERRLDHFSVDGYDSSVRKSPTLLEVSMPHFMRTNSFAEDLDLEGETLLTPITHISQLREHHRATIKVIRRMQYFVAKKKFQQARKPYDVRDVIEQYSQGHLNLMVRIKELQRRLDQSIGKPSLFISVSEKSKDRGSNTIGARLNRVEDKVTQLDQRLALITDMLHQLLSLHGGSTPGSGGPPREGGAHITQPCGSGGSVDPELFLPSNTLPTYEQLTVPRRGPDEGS
# KCNQ1 act: potentiators or activators of KCNQ1 channel, primary screen, cell-based, thallium flux, high-throughput. Potassium voltage-gated channel subfamily KQT member 1 (Homo sapiens), P51787. CHO-K1 KCNQ1, thallium flux FluxOR fluorescence; active compounds read high. B-score at 10 µM. actives 0.35% (n = 310,000). AID 2648, 2010;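 active means fluorescence ratio B-score, a plate-corrected score, at least three library SD, with initial intensity B-score within 5 SD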
#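 Assay system: CHO-K1 cells stably expressing KCNQ1; Medium: assay buffer with matched DMSO; Also added: K+/Tl+ depolarizing stimulus; Dosing: single dose; Timing: dye 90 min, compound 20 min, room temperature; Measured by: kinetic FluxOR thallium fluorescence, 10-s 1-Hz baseline, 110-s post-stimulus read; Read-out: peak-minus-minimum fluorescence over initial fluorescence, negative-control normalized, B-scored.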
# KCNK9 block: KCNK9 potassium channel inhibitors, primary screen, HEK293 cells, thallium flux | actives 1.2% (n = 310,000) | B-score at 10 µM | FluxOR thallium flux fluorescence; active compounds read low | Potassium channel subfamily K member 9 (Homo sapiens), Q9NPC2;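 active means ratio B-score over 3 SD below the library mean, with starting fluorescence within 5 SD of its mean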;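 further: negative B-score means less thallium flux so channel inhibition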
# hERG rescue: hERG rescue from dofetilide block, primary screen, cell-based, CHO-hERG, FluxOR thallium flux, dofetilide IC70. actives 0.51% (n = 310,000). dofetilide IC70 present. Voltage-gated inwardly rectifying potassium channel KCNH2 (Homo sapiens), Q12809. activation (rescue from dofetilide block), less the hit threshold, % at 10 µM. AID 1511, 2009;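 active means activation above the mean of controls blocked by dofetilide plus 5 SD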;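 further: thallium influx through hERG after potassium depolarization seen as dye fluorescence rise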
# * = called active by the depositor; i = inactive; · = no result given. In the library only some 3.7% were active in any assay of this set; here they are far more common.
SMILES,Kir21 block,KCNK3 block,KCNQ1 block,KCNQ1 act,KCNK9 block,hERG rescue
Cc1cc(NC(C)c2ccccc2)n2ncc(-c3ccccc3)c2n1 (stereo not given),0.07,i,i,i,i,-8
CC(C)(C)OC(=O)N1CCCC(C(=O)Nc2ccc(C(=O)NC3CC3)cc2)C1 (stereo not given),·,i,·,·,·,·
CC(/C=C(\NC(=O)c1ccccc1)C(=O)N=Nc1c(O)[nH]c2ccc(C)cc12)=C\c1ccccc1,0.07,i,6*,i,i,-23
COc1cc2c(cc1NC(=O)CSc1nnc(COc3ccc(Cl)cc3)n1C)oc1ccccc12,0.63,i,i,11*,i,-6
COc1cc(F)ccc1S(=O)(=O)n1c(C)nc2ccccc21,-6.5*,i,i,i,i,-6
COc1ccc(C(C)(C)C)cc1NC(=O)CN1C(=O)C(=O)N(Cc2ccco2)C1=O,·,i,·,·,·,·
O=C(C1CCN(S(=O)(=O)c2cc(Cl)ccc2Cl)CC1)N1CCCC1,1.6,i,i,i,i,-5
Cc1cc(C(C)(C)C)cc(C)c1C[n+]1ccc2ccccc2c1,-1.4,i,7*,i,i,-15
NN=C1c2ccccc2-c2ccc(N)cc21,·,i,·,·,·,·
CSCCC(NC(=O)c1ccccc1Cl)C(=O)Nc1ccc(C)c(S(=O)(=O)N2CCOCC2)c1 (stereo not given),0.42,i,i,i,i,-12
N#CC(c1ccccc1)N(CCCCl)C(=O)c1ccccc1 (stereo not given),-4.6*,i,i,i,i,-7
OCCN1CCN(CC/C=C2/c3ccccc3Sc3ccc(C(F)(F)F)cc32)CC1,-5.4*,i,i,i,i,-19
Cc1ccc(C(=O)CCC(=O)N2CCN(C(=O)c3ccco3)CC2)cc1,-0.34,i,i,i,i,-11
CC(C)CNC(=S)NNC(=O)c1csc2c1CCC(C)C2 (stereo not given),-0.92,i,i,i,i,-8
Cc1ccc(S(=O)(=O)Oc2ccc(/C=C3/C(=N)N4C(=NC3=O)SN=C4S(C)(=O)=O)cc2)cc1,0.02,i,i,i,i,-13
COc1cc(/C=N/NC(=O)c2nnn(-c3nonc3N)c2C(C)C)ccc1OCc1ccc(F)cc1,0.11,i,i,i,i,-6
CC(C)(C)C(=O)N1CCCC1C(=O)O (stereo not given),1.1,i,i,i,i,4.9*
O=C(O)c1ccc(Nc2nc3ccccc3nc2NS(=O)(=O)c2ccc(F)cc2)cc1,2.4,i,i,i,i,-13
CC(NCC(=O)Nc1ccccc1C(=O)NC1CC1)c1ccco1 (stereo not given),·,i,·,·,·,·
N=c1c2c(ncn1Cc1ccco1)Oc1ccc3ccccc3c1C2c1ccccc1 (stereo not given),-1.3,i,i,i,i,-15
Cc1[nH][nH]c(=O)c1C(c1ccc(-c2ccc(F)cc2)o1)c1c(C)[nH][nH]c1=O,-5.3*,i,i,9*,i,-15
Cc1cc(C)c2c(=O)cc(C(=O)NCc3ccccc3)oc2c1,0.89,i,i,i,i,-4
COc1ccc(/C=C(\C#N)C(=O)c2c(C)[nH]c3ccccc23)cc1OC,2.1,i,6*,i,i,-23
Cc1ccc(C)c(N2CCN(c3nc4ccccc4c(=O)n3Cc3ccccc3)CC2)c1,1.6,i,i,i,-7.6*,-12
CCN(C[C@H]1N[C@@](CC)(C(=O)OC)[C@H]2C(=O)N(C)C(=O)[C@@H]12)S(=O)(=O)c1ccc(OC)cc1,·,i,·,·,·,·
SMILES,Kir21 block,KCNK3 block,KCNQ1 block,KCNQ1 act,KCNK9 block,hERG rescue
O=c1ccc(N=Nc2ccccc2)ccc1O,-0.04,i,i,79*,i,49*
CC(C)c1ccc(N(CC(=O)NC(C)(C)C)C(=O)CCC(=O)Nc2nccs2)cc1,0.92,i,i,i,i,-5
O=[N+]([O-])c1ccccc1Sc1nccn1Cc1ccccc1,-4.9*,i,i,i,i,-10
COc1ccc(C)cc1Nc1n[n+](-c2ccccc2)c(-c2cc(OC)c(OC)cc2Br)s1,-6*,i,7*,i,i,-21
Cc1cccn2c(=O)nc(SCC(=O)Nc3ccc4c(c3)OCO4)nc12,-1.5,i,i,i,i,-8
Cc1cccc(C(=O)NC(=S)NNC(=O)COc2ccc(Cl)cc2)c1,0.23,i,i,59*,i,-13
CCOC(=O)N1CCC(NC(=O)CSc2cc(=O)n(CC)c3ccccc23)CC1,-0.9,i,i,i,-7.1*,-8
C=CC[n+]1c(C)csc1Nc1cccc(Br)c1,0.04,i,i,i,-6.6*,-14
Cc1ccc(S(=O)(=O)/N=C2/NC(=O)/C(=C\c3ccccc3)S2)cc1,·,i,·,·,·,·
N#C/C(=C\c1ccc(N2CCOCC2)o1)C(=O)NC1CCCCC1,-6.6,i,9*,i,i,-26
Cc1cccnc1NCc1ccc(O)c2ncccc12,1.6,i,i,i,i,6.8*
CCOC(=O)CCCNC(=O)CSc1nc2ccc(OCC)cc2[nH]1,1.5,i,i,i,i,7.2*
O=C1c2cccc3c(N4CCCCC4)ccc(c23)C(=O)N1c1ccccn1,-0.67,i,8*,i,-7.6*,-20
CC(=NNc1nc2ccccc2s1)c1ccncn1,·,i,·,·,·,·
Cc1ccccc1Cn1c(O)c(N=NC(=S)Nc2ccccc2F)c2ccccc21,-1.5,i,i,i,i,36*
CC(=O)Nc1sc(NC(=O)c2ccccc2)nc1-c1cccs1,0.73,i,i,i,i,5.5*
CCCCN(C(=O)c1ccc(N2C(=O)c3ccccc3C2=O)cc1)c1c(N)n(CC(C)C)c(=O)[nH]c1=O,·,i,·,·,·,·
COc1ccc(NC(=O)C(=O)NNC(=O)c2cccs2)c(OC)c1,0.84,i,i,22*,i,12*
CNC(=O)NC(=O)COC(=O)c1ccccc1OCc1ccccc1,0.81,i,i,i,i,8.3*
CN(Cc1nc2ccccc2c(=O)[nH]1)Cc1nc2ccsc2c(=O)[nH]1,-0.03,i,i,i,i,-11
